One block for each compound: values may come before it. Activity calls are given as the source filed them. The calls are words filed in the database; no cut-off is given here.
Experiments:
[1] = Binding affinity to pBluescript 265 bp DNA fragment (unknown origin) assessed binding to AT-rich AATT sequence at 1 to 25 uM incubated for 15 mins by DNase-1 foot printing assay
Outline: (§1)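 265 bp EcoRI/PvuII fragment of pBluescript, 3'-end labelled with α[32P]-dATP, incubated with compound (up to 50 µM) for 15 min at 37 °C, then mildly digested with DNase I. Run on 8% denaturing polyacrylamide/8 M urea gels and imaged by phosphor screen. Base positions assigned against a DMS/piperidine G-track.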

[2] = Binding affinity to pBluescript 265 bp DNA fragment (unknown origin) assessed binding to AT-rich ATTA sequence at 1 to 25 uM incubated for 15 mins by DNase-1 foot printing assay; outline: as §1
HeLa = experiment: Antiproliferative activity against human HeLa cells assessed as inhibition of cell proliferation after 72 hrs by MTT assay; assay type: functional, cell-based; settings: for IC50: Homo sapiens, HeLa, 72 h
Outline: (§2)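 Cells grown as monolayers in DMEM with 10% FBS, 2 mM L-glutamine, penicillin/streptomycin, 37 °C, 5% CO2. Seeded at 5000/well on day 0. Compounds added after 24 h as five serial dilutions (0,01 to 100 µM), DMSO ≤0.1%, then 72 h. MTT read-out converted to percentage growth. IC50 by linear regression; quadruplicates in three experiments.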

Nucleic Acid = experiment: Induction of DNA intercalation in supercoiled pUC19 DNA in presence of human topoisomerase 1 assessed as effect on topoisomerase 1-mediated DNA relaxation at 50 uM by agarose gel electrophoresis; assay type: nucleic-acid assay; settings: Escherichia coli
Outline: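 Supercoiled pUC19 incubated with human topoisomerase I and graded compound concentrations. Stopped with SDS/proteinase K. DNA forms resolved on 1% agarose in TBE, 2 h at 120 V, stained post-run with ethidium bromide and viewed under UV. Camptothecin was the topo I poison control.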

Calf thymus DNA [3] = experiment: Binding affinity to calf thymus DNA assessed as change in melting temperature at drug/ base pair ratio of 0.25 by spectrophotometry; assay type: nucleic-acid assay; settings: Bos taurus
Outline: (§3)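 CT-DNA absorbance followed at 260 nm from 20 to 100 °C, rising 1 °C per min, in BPE buffer, with or without compound at drug/base-pair ratio 0.25 or 0.5. Tm taken as midpoint of the hyperchromic transition from first-derivative plots. ΔTm is Tm with compound minus Tm of DNA alone.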

MCF7 = experiment: Antiproliferative activity against human MCF7 cells assessed as inhibition of cell proliferation after 72 hrs by MTT assay; assay type: functional, cell-based; settings: for IC50: Homo sapiens, MCF7, 72 h; outline: as §2
[4] = Antiproliferative activity against human WI38 cells assessed as inhibition of cell proliferation after 72 hrs by MTT assay; assay type: cell-based, WI-38; outline: as §2
[5] = Binding affinity to pBluescript 265 bp DNA fragment (unknown origin) assessed binding to ACAA sequence at 1 to 25 uM incubated for 15 mins by DNase-1 foot printing assay; outline: as §1
HepG2 [6] = experiment: Antiproliferative activity against human HepG2 cells assessed as inhibition of cell proliferation after 72 hrs by MTT assay; assay type: functional, cell-based; settings: for IC50: HepG2, 72 h; outline: as §2
[7] = target: T1, DNA topoisomerase 1 (Homo sapiens) (UniProt P11387); experiment: Inhibition of human topoisomerase 1 assessed as topoisomerase poison activity by measuring generation of open circular DNA using supercoiled pUC19 DNA at 5 to 50 uM by agarose gel electrophoresis
T1 sequence (whole entry): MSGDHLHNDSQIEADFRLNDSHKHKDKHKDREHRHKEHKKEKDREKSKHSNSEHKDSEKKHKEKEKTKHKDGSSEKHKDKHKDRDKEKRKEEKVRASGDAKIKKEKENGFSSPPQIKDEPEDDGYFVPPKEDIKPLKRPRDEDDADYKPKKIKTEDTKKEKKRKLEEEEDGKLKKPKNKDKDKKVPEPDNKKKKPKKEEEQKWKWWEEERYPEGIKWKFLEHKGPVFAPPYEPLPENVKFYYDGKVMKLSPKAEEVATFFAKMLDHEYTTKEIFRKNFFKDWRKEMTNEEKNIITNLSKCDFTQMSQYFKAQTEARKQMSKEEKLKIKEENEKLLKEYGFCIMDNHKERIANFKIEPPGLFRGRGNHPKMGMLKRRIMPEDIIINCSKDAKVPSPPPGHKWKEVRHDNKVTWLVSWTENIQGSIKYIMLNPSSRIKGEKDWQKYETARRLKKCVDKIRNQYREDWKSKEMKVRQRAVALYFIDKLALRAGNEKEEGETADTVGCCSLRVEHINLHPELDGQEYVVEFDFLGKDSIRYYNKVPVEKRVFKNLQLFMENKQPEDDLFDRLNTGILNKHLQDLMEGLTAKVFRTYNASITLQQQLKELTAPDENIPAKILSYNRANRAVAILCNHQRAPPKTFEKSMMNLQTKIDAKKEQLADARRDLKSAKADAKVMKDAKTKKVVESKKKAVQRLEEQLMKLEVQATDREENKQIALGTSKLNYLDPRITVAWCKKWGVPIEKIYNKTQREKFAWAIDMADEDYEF
Outline: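 Supercoiled pUC19 plasmid was incubated with human topoisomerase I and graded compound concentrations. Reactions were stopped with SDS and proteinase K. DNA forms were resolved on 1% agarose in TBE (2 h, 120 V), post-stained with ethidium bromide and photographed under UV. Poisoning was read as appearance of nicked DNA, with camptothecin as the positive control.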

Calf thymus DNA [8] = experiment: Binding affinity to calf thymus DNA at 50 uM circular dichroism spectroscopy; assay type: nucleic-acid assay; settings: Bos taurus
Outline: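 CD spectra recorded from 480 to 230 nm, 10 mm path, 20 °C, in BPE buffer. CT-DNA (50 µM) incubated with compound rising from 1 to 60 µM or to 80 µM. Compound without DNA served as the control for intrinsic CD.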

Calf thymus DNA [9] = experiment: Binding affinity to calf thymus DNA assessed as change in melting temperature at drug/ base pair ratio of 0.5 by spectrophotometry; assay type: nucleic-acid assay; settings: Bos taurus; outline: as §3
[10] = Binding affinity to pBluescript 265 bp DNA fragment (unknown origin) assessed binding to TTGT) sequence at 1 to 25 uM incubated for 15 mins by DNase-1 foot printing assay; outline: as §1
[11] = (§4) Antiproliferative activity against human SW620 cells assessed as inhibition of cell proliferation after 72 hrs by MTT assay; assay type: functional, cell-based, SW-620; settings: Homo sapiens, SW-620, 72 h; outline: as §2
SW-620 = experiment: as §4; assay type: functional, cell-based; outline: as §2
HepG2 [12] = experiment: Induction of cell cycle arrest on human HepG2 cells assessed as accumulation at S phase at 10 uM after 24 hrs by propidium iodide staining based flow cytometry (reference value: 12.0 +/- 10.2%); assay type: functional
HepG2 [13] = experiment: Induction of cell cycle arrest on human HepG2 cells assessed as accumulation at G2/M phase at 25 uM after 24 hrs by propidium iodide staining based flow cytometry (reference value: 26.6 +/- 12.2%); assay type: functional
HepG2 [14] = experiment: Induction of cell cycle arrest on human HepG2 cells assessed as accumulation at G1 phase at 25 uM after 24 hrs by propidium iodide staining based flow cytometry (reference value: 61.4 +/- 2.0%); assay type: functional
HepG2 [15] = experiment: Induction of cell cycle arrest on human HepG2 cells assessed as accumulation at subG1 phase at 10 uM after 48 hrs by propidium iodide staining based flow cytometry (reference value: 1.9%); assay type: functional
Outline: (§5)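 HepG2 or SW620 cells were seeded at 25000 per well. After 24 h they were treated, then harvested 24 or 48 h later. Attached cells were trypsinized, pooled with floating cells, PBS-washed and fixed in 70% ethanol. Cells were stained with PI 1 µg/mL plus RNase A 0.2 µg/mL, and 10 000 events were acquired by flow cytometry. Phase percentages come from DNA histograms, in duplicate, with ANOVA at p < 0.05.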

HepG2 [16] = experiment: Induction of cell cycle arrest on human HepG2 cells assessed as accumulation at G1 phase at 25 uM after 48 hrs by propidium iodide staining based flow cytometry (reference value: 62.1 +/- 4.9%); assay type: functional
HepG2 [17] = experiment: Induction of cell cycle arrest on human HepG2 cells assessed as accumulation at G1 phase at 10 uM after 48 hrs by propidium iodide staining based flow cytometry (reference value: 62.1 +/- 4.9%); assay type: functional
HepG2 [18] = experiment: Induction of apoptosis in human HepG2 cells assessed as enlarged cells level at 25 uM after 24 hrs by Annexin V-Fluos staining based fluorescent microscopy; assay type: functional, cell-based
Outline: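 Cells seeded on chamber slides at 4000 per well and treated 24 h (HepG2 at 25 or 50 µM; SW620 at 50 µM). Incubated 15 min with Annexin V-Fluos reagent plus propidium iodide, washed in PBS, and examined by fluorescence microscopy for morphology and labelling.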

HepG2 [19] = experiment: Induction of cell cycle arrest on human HepG2 cells assessed as accumulation at S phase at 25 uM after 24 hrs by propidium iodide staining based flow cytometry (reference value: 12.0 +/- 10.2%); assay type: functional; outline: as §5
HepG2 [20] = experiment: Induction of cell cycle arrest on human HepG2 cells assessed as accumulation at S phase at 10 uM after 48 hrs by propidium iodide staining based flow cytometry (reference value: 6.8 +/- 5.3%); assay type: functional
HepG2 [21] = experiment: Induction of cell cycle arrest on human HepG2 cells assessed as accumulation at G2/M phase at 10 uM after 48 hrs by propidium iodide staining based flow cytometry (reference value: 31.1 +/- 0.4%); assay type: functional
HepG2 [22] = experiment: Induction of cell cycle arrest on human HepG2 cells assessed as accumulation at G1 phase at 10 uM after 24 hrs by propidium iodide staining based flow cytometry (reference value: 61.4 +/- 2.0%); assay type: functional
HepG2 [23] = experiment: Induction of cell cycle arrest on human HepG2 cells assessed as accumulation at G2/M phase at 25 uM after 48 hrs by propidium iodide staining based flow cytometry (reference value: 31.1 +/- 0.4%); assay type: functional
HepG2 [24] = experiment: Induction of cell cycle arrest on human HepG2 cells assessed as accumulation at G2/M phase at 10 uM after 24 hrs by propidium iodide staining based flow cytometry (reference value: 26.6 +/- 12.2%); assay type: functional
BJ = experiment: Antiproliferative activity against human BJ cells assessed as inhibition of cell proliferation after 72 hrs by MTT assay; assay type: cell-based; settings: 72 h; outline: as §2
HepG2 [25] = experiment: Induction of cell cycle arrest on human HepG2 cells assessed as accumulation at subG1 phase at 25 uM after 24 hrs by propidium iodide staining based flow cytometry (reference value: 4.8 +/- 0.6%); assay type: functional; outline: as §5
HepG2 [26] = experiment: Induction of cell cycle arrest on human HepG2 cells assessed as accumulation at S phase at 25 uM after 48 hrs by propidium iodide staining based flow cytometry (reference value: 6.8 +/- 5.3%); assay type: functional; outline: as §5
HepG2 [27] = experiment: Induction of cell cycle arrest on human HepG2 cells assessed as accumulation at subG1 phase at 10 uM after 24 hrs by propidium iodide staining based flow cytometry (reference value: 4.8 +/- 0.6%); assay type: functional; outline: as §5
HepG2 [28] = experiment: Induction of cell cycle arrest on human HepG2 cells assessed as accumulation at subG1 phase at 25 uM after 48 hrs by propidium iodide staining based flow cytometry (reference value: 1.9%); assay type: functional; outline: as §5

- Activity [1]: Active
- Activity [2]: Active
- IC50 (HeLa): > 100 µM
- Activity (Nucleic Acid): inactive
- ΔTm (Calf thymus DNA [3]): 6.3 °C
- IC50 (MCF7): 53.4 µM
- Activity [5]: Active
- IC50 (HepG2 [6]): 62.2 µM
- Activity (Calf thymus DNA [8]): Active
- ΔTm (Calf thymus DNA [9]): 11.3 °C
- Activity [10]: Active
SMILES: CC(C)NC(=N)c1ccc(/N=C2\c3ccccc3CN2c2ccc(C(=N)NC(C)C)cc2)cc1.Cl
- inhibition (HeLa): Dose-dependent effect
- inhibition (MCF7): Dose-dependent effect
- IC50 ([4]; Homo sapiens, WI-38, 72 h): 53.9 µM
- inhibition (INH) ([4]; human, wi-38, 72 h): Dose-dependent effect
- inhibition (HepG2 [6]): Dose-dependent effect
- inhibition [7]: inactive
- IC50 [11]: > 100 µM
- inhibition (SW-620): Dose-dependent effect

- IC50 (HeLa): 50 µM
- IC50 (MCF7): 46.1 µM
- IC50 (HepG2 [6]): 4.68 µM
SMILES: N#Cc1ccc(/N=C2\c3ccccc3CN2c2ccc(C#N)cc2)cc1
- Activity (HepG2 [12]): 26.7%
- inhibition (HeLa): Dose-dependent effect
- Activity (HepG2 [13]): 37.3%
- inhibition (MCF7): Dose-dependent effect
- Activity (HepG2 [14]): 45.9%
- Activity (HepG2 [15]): 5.2%
- Activity (HepG2 [16]): 0%
- Activity (HepG2 [17]): 0%
- Activity (HepG2 [18]): Active
- inhibition (HepG2 [6]): Dose-dependent effect
- Activity (HepG2 [19]): 16.8%
- inhibition [7]: inactive
- Activity (HepG2 [20]): 0%
- Activity (HepG2 [21]): 100%
- Activity (HepG2 [22]): 54.1%
- Activity (HepG2 [23]): 100%
- Activity (HepG2 [24]): 19.2%
- IC50 (BJ; Homo sapiens, BJ): 75.2 µM
- inhibition (INH) (BJ; human, bj): Dose-dependent effect
- Activity (HepG2 [25]): 15.7%
- Activity (HepG2 [26]): 0%
- IC50 [11]: 77.2 µM
- inhibition (SW-620): Dose-dependent effect
- Activity (HepG2 [27]): 13.3%
- Activity (HepG2 [28]): 5.7%
